Screening results: PubChem BioAssay, several laboratories
PolyA inhibitor: yeast polyadenylation inhibition. S. cerevisiae SKY197-pL101 polyadenylation reporter, beta-gal luminescence; efflux-impaired pdr1/pdr3 knockout yeast; score 100 = 6 SD above DMSO. activity score, % at 12 µM. 300,000 tested, 0.02% active. AID 1875;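 active means lowest replicate activity score at least 50, where 100 means six control SD above control mean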;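 further: yeast exposed to compound for 9 h at 30 °C; higher score means more reporter readthrough which indicates perturbed polyadenylation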
Efflux pump inh: inhibitors of Candida antifungal efflux pumps expressed in yeast | S. cerevisiae Candida pump triplex, Nile Red efflux | inhibition, % at 10 µM | 330,000 tested, 0.44% active;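 active means plate passing quality check with inhibition over a set limit, or well fluorescence over plate mean plus 4 SD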;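 further: Nile Red retained in pooled yeast measured as flow cytometry median fluorescence; higher means more Nile Red kept so more efflux inhibition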
STK33 inh: human STK33 kinase inhibition. Q9BYT3. purified STK33, MBP phosphorylation, ADP-Glo luminescence. inhibition, % at 10 µM. 320,000 tested, 0.073% active. AID 2661;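 active means inhibition at or above 25%, using the most active replicate where run in duplicate; inactive means inhibition below 25%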
GSK3 alpha inh: blocks human GSK-3 alpha kinase; P49840; ADP-Glo luminescence, 60 min; inhibition, % at 10 µM; 320,000 tested, 0.1% active; AID 2650;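 active means more than half of replicates show inhibition above 20%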;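 further: GST-tagged GSK-3 alpha with peptide substrate and 25 µM ATP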
GSK3beta inhib: inhibitors of human GSK3beta kinase | P49841 | GST-GSK3beta kinase, ADP-Glo luminescence, 60 min; stronger effect = lower value | activity score (negative = inhibition), % at 10 µM | 300,000 tested, 0.038% active | AID 2097;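 active means more than half of replicate wells score below -50%, meaning over 50% inhibition versus plate controls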
Target sequence (P49841 whole entry, looked up): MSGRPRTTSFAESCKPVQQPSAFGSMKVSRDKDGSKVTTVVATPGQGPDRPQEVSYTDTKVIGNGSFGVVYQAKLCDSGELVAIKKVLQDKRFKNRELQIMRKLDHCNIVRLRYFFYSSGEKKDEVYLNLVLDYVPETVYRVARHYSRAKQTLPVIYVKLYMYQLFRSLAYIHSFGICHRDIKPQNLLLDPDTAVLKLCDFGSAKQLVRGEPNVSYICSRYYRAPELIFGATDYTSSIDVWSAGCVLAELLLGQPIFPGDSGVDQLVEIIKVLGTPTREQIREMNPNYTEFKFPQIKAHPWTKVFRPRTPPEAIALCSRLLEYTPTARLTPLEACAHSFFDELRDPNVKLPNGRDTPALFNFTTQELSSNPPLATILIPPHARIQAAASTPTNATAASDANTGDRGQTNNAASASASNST
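Test system – GST-tagged human GSK3beta kinase, cell-free · Incubation – 60 min enzyme reaction, room temperature · Signal – ADP-Glo luminescence · Also added – peptide substrate and ATP at 25 µM · Controls – DMSO neutral wells and GW8510 at 20 µM as positive · Buffer or medium – Tris/MgCl2 kinase buffer · Measure – Luminescence-derived activity versus plate DMSO and GW8510 wells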
Yeast cmpd fluor: flagged as fluorescent in efflux inhibitor counter-screen | shares compounds with Efflux pump inh | S. cerevisiae AD/pABC3, compound fluorescence, flow cytometry | fluorescence ratio to DMSO, % at 10 µM | AID 588517 | 1,700 tested, 4% active;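 active means fluorescence ratio to DMSO above its plate's cutoff, the plate mean ratio plus 5 SD, cut at about 210% in these data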;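 further: unstained yeast with no Nile Red so the signal is compound autofluorescence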
Mdr1 pump inh: inhibitors of Candida albicans Mdr1 efflux pump; S. cerevisiae AD/CaMDR1, Nile Red efflux, flow cytometry; AID 588518; shares compounds with Efflux pump inh; inhibition, % at 10 µM; 1,700 tested, 1% active; in the data active means inhibition above about 26%;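 further: higher means more Nile Red retained so more efflux inhibition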
Cdr2 pump inh: blocks the Candida albicans Cdr2 efflux pump in yeast | S. cerevisiae AD/CaCDR2, Nile Red retention, flow cytometry | AID 588520 | shares compounds with Efflux pump inh | Nile Red retention ratio vs DMSO, % at 10 µM | 1,700 tested, 4% active; in the data active means Nile Red retention ratio vs DMSO above about 190%;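 further: higher ratio means more blocking of Cdr2 efflux of the dye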
CaCdr1 efflux inh: blocks the Candida albicans Cdr1 efflux pump in yeast; inhibition, % at 10 µM; shares compounds with Efflux pump inh; S. cerevisiae AD/CaCDR1, Nile Red efflux, flow cytometry; AID 588522; 1,700 tested, 1% active;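 active means inhibition above the screen-wide mean plus twice its standard deviation, cut at about 32% in these data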
Large screens that a line does not name were inactive (follow-up assays come after a bar, where shown). An excerpt weighted towards active compounds, which were near 0.6% of everything screened.

CC(C)CCN1CCC(n2nccc2NC(=O)C2CCOC2)CC1 (stereo not drawn)	Efflux pump inh 1.4 | Yeast cmpd fluor inactive | Mdr1 pump inh inactive | Cdr2 pump inh inactive | CaCdr1 efflux inh inactive
O=C1/C(=C/C=C/c2ccco2)SC(=S)N1c1ccc(O)cc1	none
S=C(/N=c1/sccn1Cc1ccccc1)NC1CC1	Efflux pump inh 1.3 | Yeast cmpd fluor inactive | Mdr1 pump inh inactive | Cdr2 pump inh inactive | CaCdr1 efflux inh inactive
O=C1/C(=C\c2ccco2)SC(=S)N1c1ccc(O)cc1	Efflux pump inh 0.4 | Yeast cmpd fluor inactive | Mdr1 pump inh inactive | Cdr2 pump inh inactive | CaCdr1 efflux inh inactive
O=C(O)c1cccc(Nc2nc(-c3cccnc3)nc3ccccc23)c1	STK33 inh 32
S=C(NCc1ccccc1)Nc1ccc2cn[nH]c2c1	STK33 inh 26
O=C(Cc1ccc(S(=O)(=O)N2CCOCC2)s1)N1CCN(S(=O)(=O)c2cccc(Cl)c2)CC1	none
COC(=O)c1cccc(Nc2nc(-c3cccnc3)nc3ccccc23)c1	none
CCOC(=O)c1ccc(Oc2nc(N(C)C)nc(N3CCOCC3)n2)cc1	none
O=c1[nH][nH]c(-c2ccccc2O)c1C(C[N+](=O)[O-])c1ccccc1 (stereo not drawn)	Efflux pump inh 5.5 | Yeast cmpd fluor inactive | Mdr1 pump inh inactive | Cdr2 pump inh inactive | CaCdr1 efflux inh inactive
Cn1c(=O)c2cc(S(=O)(=O)NCCC(=O)NC3CCCCCCC3)ccc2n(C)c1=O	Efflux pump inh 8.2 | Yeast cmpd fluor inactive | Mdr1 pump inh inactive | Cdr2 pump inh inactive | CaCdr1 efflux inh inactive
Cc1ccc(NC(=O)C2(C)Cc3ccccc3C(=O)O2)cc1 (stereo not drawn)	none
O=C(NN1C(=O)C2C3C=CC(C3)C2C1=O)c1ccccc1 (stereo not drawn)	none
COc1ccc(C(=O)CC(Nc2ccc([N+](=O)[O-])cc2)c2ccc(OC)cc2)cc1 (stereo not drawn)	none
COc1cc2c(cc1OC)CN(c1nc(CN3CCOCC3)nc3sc4c(c13)CCC(C)C4)CC2 (stereo not drawn)	Efflux pump inh 98.3 | Yeast cmpd fluor inactive | Mdr1 pump inh inactive | Cdr2 pump inh inactive | CaCdr1 efflux inh 81.9
CC(=O)CSc1nc(N)c(C#N)c(-c2cccs2)c1C#N	none (no result: GSK3 alpha inh)
CCSc1cc(N2CCCC2)nc(-c2ccc(Cl)cc2)n1	none (no result: PolyA inhibitor, GSK3beta inhib) | Yeast cmpd fluor inactive | Mdr1 pump inh inactive | Cdr2 pump inh inactive | CaCdr1 efflux inh inactive
CCN(CC)C1=CC2=CC(=C(C#N)C#N)CCC2CC1 (stereo not drawn)	Efflux pump inh 3.4 (no result: PolyA inhibitor) | Yeast cmpd fluor inactive | Mdr1 pump inh inactive | Cdr2 pump inh 224.8 | CaCdr1 efflux inh inactive
COc1ccc(CCNC(=O)c2ccc(-c3ccc([N+](=O)[O-])cc3Cl)o2)cc1	Efflux pump inh 6.7 | Yeast cmpd fluor inactive | Mdr1 pump inh inactive | Cdr2 pump inh inactive | CaCdr1 efflux inh inactive
COc1ccc(-c2nnc(NC(=O)c3ccc(F)cc3)o2)cc1	Efflux pump inh 1.0 | Yeast cmpd fluor inactive | Mdr1 pump inh inactive | Cdr2 pump inh inactive | CaCdr1 efflux inh inactive
O=S(=O)(Cc1ncc(C(F)(F)F)cc1Cl)c1ccccc1	none
Cn1c(=O)c2cc(S(=O)(=O)NCCC(=O)Nc3ccc(Cl)cc3)ccc2n(C)c1=O	none
CC(C)[C@H](NS(=O)(=O)c1ccc2c(c1)OCCO2)C(=O)OCC(=O)Nc1ccccc1Cl	none
Nc1cc2c(cc1C(=O)c1ccccc1F)OCCO2	none
CCN(CC)Cc1c(O)ccc2c(=O)c(-c3ccccc3)coc12	Efflux pump inh 1.2 | Yeast cmpd fluor inactive | Mdr1 pump inh inactive | Cdr2 pump inh inactive | CaCdr1 efflux inh inactive
COc1ccc(/C=C(\C#N)C(=O)Nc2cc(S(=O)(=O)N3CCCCC3)ccc2N2CCCCC2)cc1	Efflux pump inh 0.5 | Yeast cmpd fluor inactive | Mdr1 pump inh inactive | Cdr2 pump inh inactive | CaCdr1 efflux inh inactive
